Assay results as given in the EternaBench riboswitch data.

Legend:
MS2 coat protein [1] = assay: apparent Kd, MS2 coat protein; higher = weaker binding; RNA-MaP array; theophylline 2 mM where present
Summary of the method: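 Designs were transcribed by stalled E. coli RNA polymerase on Illumina sequencing-chip clusters. They were titrated with SNAP-549-labelled MS2 coat protein from 0.7 or 1.5 nM, doubling to 3 µM, in 100 mM Tris-HCl pH 7.5, 80 mM KCl, 4 mM MgCl2, BSA, DTT, yeast tRNA and Tween-20, without and then with constant ligand. The apparent Kd is the median of filtered per-cluster fits after normalisation of green signal to red-channel RNA signal and control-cluster median Fmax.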

MS2 coat protein [2] = assay: apparent Kd, MS2 coat protein; higher = weaker binding; RNA-MaP array; settings: designed as: OFF switch for flavin mononucleotide
Summary of the method: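 With or without input ligand, designed RNAs transcribed on an Illumina sequencing chip from sequenced DNA templates were incubated at room temperature with fluorescently labeled MS2 coat protein at 1.5 nM to 3 μM. The buffer was Tris-HCl pH 7.5 with KCl, MgCl2, BSA, DTT, tRNA and Tween20, and incubation ran 0.8–1.5 h at the lowest and 10–20 min at the highest concentrations. Apparent Kd is reported as the median of fits to binding curves from individual clusters. Designs measured on fewer than 10 clusters are not included.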

[3] = designed as: ON switch for theophylline, no ligand
[4] = ligand present: theophylline, designed as: ON switch for theophylline
[5] = designed as: OFF switch for theophylline, no ligand
[6] = ligand present: theophylline, designed as: OFF switch for theophylline

Sequence	apparent Kd (MS2 coat protein [1]; [3])	apparent Kd (MS2 coat protein [1]; [4])	apparent Kd (MS2 coat protein [1]; [5])	apparent Kd (MS2 coat protein [1]; [6])	other results
AUCGUACCUGGUGAUACCAGCAAUUGCUCGUGACAUGAGGAUCACCCAUGUGGCCAGUGAUGCCCUUGGCAGCAUGGUCGGUGCA	164 nM	89.3 nM			
AUGCACCUCGUCCAGGCAAUCUUUAGUGAUACCAGCUAACUCCUUGGCCCUUGGCAGCACAUGAGGAUCACCCAUGUGCGACAUC			11.9 nM	14 nM	
AUGUCGUUGAAUAUAGCGGCUUGGUGUGAUACCAGAAUGAUCUAAUUCCCUUGGCAGCAUUACAUGAGGAUCACCCAUGUUCAGG	24 nM	23.9 nM			
AUUAAUUGUCGUGAUACCAGACAUACAUGAGGAUCACCCAUGUUAAGUAACAUUUUUUAUGUCCCUUGGCAGCACUUUUUAAUUA	19.4 nM	11.5 nM			
AUUAUCAUGGUCAUAUAUAUUUCGUCAGAUACCAGACUAGAUAUAGUCCCUUGGCAGCUGUUACAUGAGGAUCACCCAUGUUAUA			116 nM		
CAAACAUGAGGAUCACCCAUGUAAUCAGAUACCAGUGACGAAAGUCACCCUUGGCAGCUGAGUACAUAUUGGCAGAGGUGUUUGA			67 nM	75 nM	
CAGAACAUGAGGAUCACCCAUGUCAGGGAUACCAGCUCAGACAUGGGCCCUUGGCAGCUCUGUGGCUGACGAAAGUCAGCAUCUG	60.8 nM	185 nM			
CCUCAUGUGGUGCUGCACAUGAGAGGUGAUACCAGCAUCGAAAGAUGCCCUUGGCAGCACCAACAUGAGGAUCACCCAUGUAAUA	57.4 nM	135 nM			
CGACUACAGCGUGAUACCAGUGACAGAUACCAGUCUAGACAUGAGGAUCACCCAUGUACGCGCCCUUGGCAGCACACUAGAUCGA	89.4 nM	49.9 nM			
CGAGUCCGCUGAUGGGCUAAGUCAGGUGAUACCAGCCACUCCCGCGGCCCUUGGCAGCACAUGAGGAUCACCCAUGUAGGGCUUG			19.6 nM	338 nM	
CGCUACGUAACUGAUACCAGUGUACUGACAUGAGGAUCACCCAUGUUGGGUUUUGUUGUACACCCUUGGCAGCAGAAUCGUAGCG			70.3 nM	95.3 nM	
CGGCCCUCACAUGAGGAUCACCCAUGUGAUACCAGCCUGGAAACAGGCCCUUGGCAGCACAGGUCAUCAAAAGAUGACCAAGCCG			12.5 nM	63.9 nM	
CUCGAGUUAUGAGAUACCAGACUAUAGUUUACAUGAGGAUCACCCAUGUUAUGGGUGGUAGUCCCUUGGCAGCUCAUAUGUUUAA			225 nM	812 nM	
GACAUGAGGAUAGAUACCAGCGACAUGAGGAUCACAUGAGGAUCACCCAUGUGUAGUAUACGCCCUUGGCAGCUAACAUGAGGAU	108 nM	94 nM			
GAGCUGAUGUAGAGUGGAUAUCCUUGAGAUACCAGUACAGAAAUGUACCCUUGGCAGCUCUUCUUUACAUGAGGAUCACCCAUGU			13.1 nM	17.5 nM	
GAUAGUUGAAGGGAUACCAGCCUGGACAUGAGGAUCACCCAUGUAGCAUGUUUGAAACUGGGCCCUUGGCAGCCCAUAUUGUGUA	22.4 nM	14.4 nM			
GAUGAACUAUUUGAUACCAGACUACAUGAGGAUCACCCAUGUGAGUUUAUACUUCAGUCAGUCCCUUGGCAGCAAAUAGUUUAUC			44.9 nM	99.3 nM	
GAUGAUAUUGCAGAUACCAGACACAUGAGGAUCACCCAUGUCGCUGAGUUGCUGGAUCGUGUCCCUUGGCAGCUGCGAUAUCAUC			19.5 nM	180 nM	
GAUGAUAUUGCAGAUACCAGACACAUGAGGAUCACCCAUGUCGUUGGGUCGCUGGGUCGUGUCCCUUGGCAGCUGCGAUAUCAUC			30.7 nM	263 nM	
GCAAUAACGAUUGAUACCAGCAUGUUAACAUGAGGAUCACCCAUGUUAAGGAUAACAUAAUGCCCUUGGCAGCAACGGAAAGCCG	24.3 nM	14 nM			
GCACCAGGUACGGAUACCAGACUCUGCCGAUUGGGUGAACAUGAGGAUCACCCAUGUUAGGUCCCUUGGCAGCCGUACCUGGUGC			28.3 nM	487 nM	
GCACUACAUGAGGAUCACCCAUGUGCAGAUACCAGAGGUGUAUGCCUCCCUUGGCAGCUGCGUCGCUCUGGAAGCCUAUUGGUUU	15.6 nM	20.9 nM			
GGAAUUAAGACUGAUACCAGUCAAGAUAAUCAUAAGAAUAAACAUGAGGAUCACCCAUGUGACCCUUGGCAGCAGACUAAUACCG	31 nM	29.6 nM			
GGCUAGUGCAUCGAUACCAGCUACAUGAGGAUCACCCAUGUAGGAAGGGUGGUACUCGAUAGCCCUUGGCAGCGAACACCUCCGG			16.1 nM	31.4 nM	
GGUGGCUGGACUGAUACCAGCCACCACCGAUAGACCACAUGAGGAUCACCCAUGUUGGGUGGCCCUUGGCAGCAGUCUAGCUGCC	561 nM	1240 nM			
UUGAAACAUGAGGAUCACCCAUGUCAGGAUAUCUUAACCCACUUACGCGAGUGUAGCCAGAGAAGGGACAGCGG					apparent Kd (MS2 coat protein [2]; no ligand): 12.1 nM; apparent Kd (MS2 coat protein [2]; ligand present: flavin mononucleotide): 17.4 nM
